Experimental data reported in ChEMBL document CHEMBL1125450, “Synthesis and in vitro characterization of novel amino terminally modified oxotremorine derivatives for brain muscarinic receptors” (J Med Chem, 1992).

Assays:
[1] = biological target: T1, Muscarinic acetylcholine receptor M1 (Rattus norvegicus, UniProt P08482); experiment: Compound was evaluated for its binding affinity towards M1 receptor in rat cortex
T1 sequence (P08482 whole entry): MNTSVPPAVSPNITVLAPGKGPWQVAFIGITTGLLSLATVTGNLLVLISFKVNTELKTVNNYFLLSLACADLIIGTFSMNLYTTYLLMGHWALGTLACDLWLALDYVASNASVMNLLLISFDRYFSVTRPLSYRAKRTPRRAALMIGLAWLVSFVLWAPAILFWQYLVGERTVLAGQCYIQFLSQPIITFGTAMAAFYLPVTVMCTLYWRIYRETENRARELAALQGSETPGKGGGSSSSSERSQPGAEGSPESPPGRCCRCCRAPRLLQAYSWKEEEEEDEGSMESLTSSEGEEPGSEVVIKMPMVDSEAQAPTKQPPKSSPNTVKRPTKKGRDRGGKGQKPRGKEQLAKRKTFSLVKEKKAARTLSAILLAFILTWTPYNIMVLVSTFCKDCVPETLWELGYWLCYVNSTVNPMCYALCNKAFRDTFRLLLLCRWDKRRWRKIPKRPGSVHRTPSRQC

[2] = biological target: T2, Muscarinic acetylcholine receptor M2 (Rattus norvegicus, UniProt P10980); experiment: Compound was evaluated for its binding affinity towards M2 receptor in rat brainstem; format: tissue-based, Brain
T2 sequence (P10980 whole entry): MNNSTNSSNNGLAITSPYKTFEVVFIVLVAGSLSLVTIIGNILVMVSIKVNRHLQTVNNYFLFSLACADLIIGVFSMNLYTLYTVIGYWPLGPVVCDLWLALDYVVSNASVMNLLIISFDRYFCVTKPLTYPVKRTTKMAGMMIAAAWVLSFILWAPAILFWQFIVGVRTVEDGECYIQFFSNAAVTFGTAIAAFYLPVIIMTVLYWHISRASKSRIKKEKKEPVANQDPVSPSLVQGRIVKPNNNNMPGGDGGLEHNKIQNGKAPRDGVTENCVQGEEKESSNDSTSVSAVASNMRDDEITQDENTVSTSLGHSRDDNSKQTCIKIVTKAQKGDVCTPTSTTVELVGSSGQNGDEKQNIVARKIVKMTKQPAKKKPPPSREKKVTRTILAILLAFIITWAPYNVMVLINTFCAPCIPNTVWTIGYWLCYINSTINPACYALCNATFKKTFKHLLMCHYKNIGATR

[3] = biological target: T1, Muscarinic acetylcholine receptor M1; experiment: Compound was evaluated for its binding affinity towards muscarinic acetylcholine receptor in rat cortex
Summary of the method: (§1)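 Rat fronto-parietal cortex homogenised 1:200 w/v in 50 mM Na-K phosphate, pH 7.4; 0.5 mg tissue competed against [3H]pirenzepine (6 nM) for 1 h at 25 °C, filtered on polyethylenimine-treated GF/B. Nonspecific binding with 10 µM atropine. IC50 converted to Ki by Cheng-Prusoff.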

[4] = biological target: T3, Muscarinic acetylcholine receptor M1 (Rattus norvegicus) (UniProt P08482); experiment: Intrinsic activity against Muscarinic acetylcholine receptor M1 in rat cortex (activity expressed as % response of that produced by carbachol); format: functional
T3 sequence (whole entry): T1 sequence (P08482 whole entry)
Summary of the method: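 Dissociated male Sprague-Dawley rat cortex, rejuvenated in oxygenated Krebs-Henseleit (final step with 10 mM Li+), labeled 60 min at 37 °C with [3H]inositol. Compound at 1 mM added for 60 min under 95% O2/5% CO2; [3H]inositol 1-phosphate isolated on Dowex. Response scaled to 1 mM carbachol PI hydrolysis (100%).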

[5] = biological target: T2, Muscarinic acetylcholine receptor M2; experiment: Compound was evaluated for its binding affinity towards muscarinic acetylcholine receptor M2 in rat brainstem; format: tissue-based, Brain
Summary of the method: (§2)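 Rat pons-medulla homogenised 1:200 w/v in 50 mM sodium phosphate, pH 7.4; 0.5 mg tissue with 0.2 nM [3H]QNB and varying unlabeled ligand, 75 min at 25 °C. IC50 corrected to Ki by Cheng-Prusoff.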

[6] = biological target: T4, Muscarinic acetylcholine receptor M2 (Rattus norvegicus) (UniProt P10980); experiment: Intrinsic activity against muscarinic acetylcholine receptor M2 in rat striatum (activity expressed as % response of that produced by carbachol); format: functional, tissue-based
T4 sequence (whole entry): T2 sequence (P10980 whole entry)
Summary of the method: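 Dissociated rat striatum prelabeled 45 min at 37 °C with [3H]adenine, then 30 min with 1.5 mM IBMX before 10 µM forskolin plus 100 µM compound for 10 min; stopped with TCA, [3H]cAMP by ion-exchange columns. Inhibition of cAMP scaled to that of 100 µM carbachol (100%).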

[7] = biological target: T1, Muscarinic acetylcholine receptor M1; experiment: Compound was evaluated for its binding affinity towards Muscarinic acetylcholine receptor M1 in rat cortex; summary of the method: as §1
[8] = biological target: T2, Muscarinic acetylcholine receptor M2; experiment: Compound was evaluated for its binding affinity towards Muscarinic acetylcholine receptor M2 in rat brainstem; format: tissue-based, Brain; summary of the method: as §2

| Structure (SMILES) | Ki [1] [µM] | Ki [2] [µM] | Ki [3] [µM] | Response [4] [%] | Ki [5] [µM] | other results |
| --- | --- | --- | --- | --- | --- | --- |
| O=C1CCCN1CC#CC[C@H]1CCCN1 | 3.07 | 2.46 | – | – | – | – |
| CN1CCC[C@H]1CC#CCN1CCCC1=O | 10.5 | 10.8 | – | – | – | – |
| O=C1CCCN1CC#CCN1CCCC1 [OXOTREMORINE] | – | – | 0.196 | 13.7 | 0.084 | – |
| CCN(C)CC#CCN1CCCC1=O | – | – | 2.69 | 2.75 | 0.813 | Response [6]: 91.6% |
| CN1CCCC[C@H]1CC#CCN1CCCC1=O | 5.38 | 7.06 | – | – | – | – |
| O=C1CCCN1CC#CC[C@@H]1CCCN1 | 40.5 | 5.64 | – | – | – | – |
| O=C1CCCN1CC#CC[C@H]1CCCCN1 | 3.03 | 0.636 | – | – | – | – |
| CN(C)CC#CCN1CCCC1=O | – | – | – | – | – | Ki [7]: 15.9 µM; Ki [8]: 0.926 µM |
| CNCC#CCN1CCCC1=O | – | – | 65.5 | 5.7 | 38.1 | Response [6]: 36.3% |
| CN1CCCC[C@@H]1CC#CCN1CCCC1=O | 1.2 | 3.66 | – | – | – | – |
| O=C1CCCN1CC#CCN1CCC1 | – | – | 2.25 | 46.2 | 0.0274 | Response [6]: 105% |
| O=C1CCCN1CC#CC[C@@H]1CCCCN1 | 27.6 | 15.8 | – | – | – | – |
| CN1CCC[C@@H]1CC#CCN1CCCC1=O | 5.46 | 5.86 | – | – | – | – |
